Assays:
NCI-H460 [1] = assay: MTT assay, NCI-H460; type: cell-based, human; settings: read-out: IC50 Value NCI-H460, 72 hours
Outline: (§1)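 Human NSCLC lines were kept in RPMI 1640 with 10% FBS at 37 °C, 5% CO2, passaged every 2–3 days. Cells were seeded at 5,000–7,000/well depending on line and left 24 h. Test compound in DMSO/water (1 mM stock) was added at final 1, 4, 16 and 32 μM in medium, 6 replicates, for 72 h. MTT was applied for 3–4 h, then medium was replaced by DMSO for 15 min and OD read at 540 nm. IC50 is growth inhibition of 50% versus untreated cells.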

HCC827 = assay: MTT assay, HCC827; type: cell-based, human; settings: read-out: IC50 Value HCC827, 72 hours
Outline: as §1

A549 = assay: MTT assay, A549; type: cell-based, human; settings: read-out: IC50 Value A549, 72 hours
Outline: as §1

NCI-H1975 = assay: MTT assay, NCI-H1975; type: cell-based, human; settings: read-out: IC50 Value NCI-H1975, 72 hours
Outline: as §1

[2] = test system: NSCLC cell lines (NCI-H460, NCI-H1975, HCC827, and A549); assay: MTT assay, panel of four NSCLC cell lines; type: cell-based, human
Outline: as §1

nine NSCLC cell lines = assay: NCI-60 one-dose assay, average over nine NSCLC cell lines; type: cell-based; settings: Homo sapiens, 48 h, read-out: Growth % Average
Outline: (§2)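 NCI DTP single-dose screen. Cells were seeded at a density tied to doubling rate and incubated 24 h, then exposed to test compound at 10 μM for 48 h. Growth percentage is relative to the starting cell population: positive means net growth, negative means cell loss. It is given per NSCLC line or as the mean across the nine NSCLC lines.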

NCI-H522 [3] = assay: NCI-60 five-dose assay, NCI-H522; type: cell-based, human; settings: 48 hours, total growth inhibition
EKVX = assay: NCI-60 five-dose assay, EKVX; type: cell-based, human; settings: 48 hours, total growth inhibition
C57BL/6 mice = assay: Preliminary in vivo toxicity study; settings: 20 mg/kg IP on days 0, 7, 14 and 29
NCI-H522 [4] = assay: NCI-60 one-dose assay, NCI-H522; type: cell-based; settings: Homo sapiens, NCI-H522, 48 h, read-out: Growth % NCI-H522
Outline: as §2

A549/ATCC = assay: NCI-60 five-dose assay, A549/ATCC; type: cell-based; settings: 48 hours, total growth inhibition
HOP-92 = assay: NCI-60 five-dose assay, HOP-92; type: cell-based, human; settings: 48 hours, total growth inhibition
NSCLC cell lines = assay: NCI-60 five-dose assay, ranges over NSCLC cell lines; type: cell-based; settings: Homo sapiens; for GI50: read-out: GI50 values, range over NSCLC cell lines; for CC50: read-out: LC50 values, range over NSCLC cell lines
NCI-H23 = assay: NCI-60 five-dose assay, NCI-H23; type: cell-based, human; settings: 48 hours, total growth inhibition
HOP-62 = assay: NCI-60 five-dose assay, HOP-62; type: cell-based, human; settings: 48 hours, total growth inhibition
NCI-H226 = assay: NCI-60 five-dose assay, NCI-H226; type: cell-based, human; settings: 48 hours, total growth inhibition
NCI-H460 [5] = assay: NCI-60 five-dose assay, NCI-H460; type: cell-based, human; settings: 48 hours, total growth inhibition
NCI-H322M = assay: NCI-60 five-dose assay, NCI-H322M; type: cell-based, human; settings: 48 hours, total growth inhibition
NCI-H460 [6] = assay: NCI-60 one-dose assay, NCI-H460; type: cell-based; settings: Homo sapiens, NCI-H460, 48 h, read-out: Growth % NCI-H460
Outline: as §2

Question: How did the IC50 (NCI-H460 [1]) turn out when `N.N.[Cl][Pt][Cl]` [Cisplatin, cisplatin] was run?
Answer: Its IC50 is 6 µM.

Question: What about the IC50 (HCC827) of the same compound?
Answer: Its IC50 is 9 µM.

Question: And the IC50 (A549)?
Answer: The IC50 was 5 µM.

Question: What about the IC50 (NCI-H1975) of the same compound?
Answer: Its IC50 is 3 µM.

Question: What does the source list for `[Br-].[Br-].c1ccc2cc(Cn3cc[n+](Cn4cc[n+](Cc5ccc6ccccc6c5)c4)c3)ccc2c1` [Compound 1, 1-(naphthalen-2-ylmethyl)-3-((3-(naphthalen-2-ylmethyl)-imidazolium-1-yl)methyl)-imidazolium bromide]?
Answer: IC50 values for three of the four cell lines ([2]; MTT, 72 hours, three of the four cell lines tested): above the testing concentration; activity at 10 µM (nine NSCLC cell lines): 79.5%

Question: How did the activity at 10 µM (nine NSCLC cell lines) turn out when `c1ccc2cc(Cn3cc[n+](CCn4cc[n+](Cc5ccc6ccccc6c5)c4)c3)ccc2c1` [Compound 2, 1-(naphthalen-2-ylmethyl)-3-(2-(3-(naphthalen-2-ylmethyl)-imidazolium-1-yl)ethyl)-imidazolium bromide] was run?
Answer: The activity at 10 µM was 80.9%.

Question: How did the activity at 10 µM (nine NSCLC cell lines) turn out when `c1ccc2cc(Cn3cc[n+](CCCn4cc[n+](Cc5ccc6ccccc6c5)c4)c3)ccc2c1` [Compound 3, 1-(naphthalen-2-ylmethyl)-3-(3-(3-(naphthalen-2-ylmethyl)-imidazolium-1-yl)propyl)-imidazolium bromide] was run?
Answer: The activity at 10 µM was 72.8%.

Question: `c1ccc2cc(Cn3cc[n+](CCCCCn4cc[n+](Cc5ccc6ccccc6c5)c4)c3)ccc2c1` [Compound 5, 1-(naphthalen-2-ylmethyl)-3-(5-(3-(naphthalen-2-ylmethyl)-imidazolium-1-yl)pentyl)-imidazolium bromide] was tested. Which activity at 10 µM (nine NSCLC cell lines) did it give?
Answer: The activity at 10 µM was 53.9%.

Question: How did the activity at 10 µM (nine NSCLC cell lines) turn out when `c1ccc2cc(Cn3cc[n+](CCCCCCn4cc[n+](Cc5ccc6ccccc6c5)c4)c3)ccc2c1` [Compound 6, 1-(naphthalen-2-ylmethyl)-3-(6-(3-(naphthalen-2-ylmethyl)-imidazolium-1-yl)hexyl)-imidazolium bromide] was run?
Answer: The activity at 10 µM was 47.3%.

Question: Which activity at 10 µM (nine NSCLC cell lines) does the source give for `c1ccc2cc(Cn3cc[n+](CCCCCCCn4cc[n+](Cc5ccc6ccccc6c5)c4)c3)ccc2c1` [Compound 7, 1-(naphthalen-2-ylmethyl)-3-(7-(3-(naphthalen-2-ylmethyl)-imidazolium-1-yl)heptyl)-imidazolium bromide] here?
Answer: Its activity at 10 µM is 30%.

Question: For `[Br-].[Br-].c1ccc2cc(Cn3cc[n+](CCCCCCCCCCn4cc[n+](Cc5ccc6ccccc6c5)c4)c3)ccc2c1` [Compound 10, 1-(naphthalen-2-ylmethyl)-3-(10-(3-(naphthalen-2-ylmethyl)-imidazolium-1-yl)decyl)-imidazolium bromide], which “TGI NCI-H522” value (NCI-H522 [3]) is on record?
Answer: Its value is 1.94 µM.

Question: What about the “TGI EKVX” value (EKVX) of the same compound?
Answer: The value was 9.07 µM.

Question: What about the tolerability (C57BL/6 mice) of the same compound?
Answer: The tolerability was “well tolerated”.

Question: And the activity at 10 µM (NCI-H522 [4])?
Answer: The activity at 10 µM was -72.3%.

Question: And the “TGI A549/ATCC” value (A549/ATCC)?
Answer: Its value is 13.3 µM.

Question: And the “TGI HOP-92” value (HOP-92)?
Answer: Its value is 2.96 µM.

Question: And the activity at 10 µM (nine NSCLC cell lines)?
Answer: Its activity at 10 µM is 2.47%.

Question: What about the GI50 (NSCLC cell lines) of the same compound?
Answer: The GI50 was 0.396 to 3.55 µM.

Question: What about the CC50 (NSCLC cell lines) of the same compound?
Answer: The CC50 was 15.2 to 58.4 µM.

Question: What about the “TGI NCI-H23” value (NCI-H23) of the same compound?
Answer: The value was 3.35 µM.

Question: And the “TGI HOP-62” value (HOP-62)?
Answer: The value was 7.24 µM.

Question: How did the “TGI NCI-H226” value (NCI-H226) turn out when `[Br-].[Br-].c1ccc2cc(Cn3cc[n+](CCCCCCCCCCCCn4cc[n+](Cc5ccc6ccccc6c5)c4)c3)ccc2c1` [Compound 12, 1-(naphthalen-2-ylmethyl)-3-(12-(3-(naphthalen-2-ylmethyl)-imidazolium-1-yl)dodecyl)-imidazolium bromide] was run?
Answer: The value was 5.52 µM.

Question: What about the “TGI NCI-H460” value (NCI-H460 [5]) of the same compound?
Answer: The value was 2.96 µM.

Question: And the “TGI NCI-H522” value (NCI-H522 [3])?
Answer: The value was 1.25 µM.

Question: And the “TGI NCI-H322M” value (NCI-H322M)?
Answer: The value was 3.90 µM.

Question: And the “TGI EKVX” value (EKVX)?
Answer: The value was 4.20 µM.

Question: What about the IC50 ([2]; Homo sapiens, 72 h, read-out: IC50 values for three of the four cell lines) of the same compound?
Answer: Its IC50 is < 1 µM.

Question: What about the activity at 10 µM (NCI-H460 [6]) of the same compound?
Answer: Its activity at 10 µM is -69.9%.

Question: And the “TGI A549/ATCC” value (A549/ATCC)?
Answer: Its value is 3.57 µM.

Question: What about the “TGI HOP-92” value (HOP-92) of the same compound?
Answer: The value was 1.40 µM.

Question: And the activity at 10 µM (nine NSCLC cell lines)?
Answer: Its activity at 10 µM is -60.9%.

Question: And the GI50 (NSCLC cell lines)?
Answer: The GI50 was 0.47 to 0.984 µM.

Question: And the CC50 (NSCLC cell lines)?
Answer: Its CC50 is 7.29 to 14.6 µM.

Question: And the “TGI NCI-H23” value (NCI-H23)?
Answer: The value was 2.40 µM.

Question: What about the “TGI HOP-62” value (HOP-62) of the same compound?
Answer: Its value is 2.65 µM.

Reference: article PMC7903221 (Bioorganic & medicinal chemistry, 2020)
